The values that follow come from ChEMBL document CHEMBL5335790, “Design, synthesis and biological evaluation of novel 2,4-thiazolidinedione derivatives able to target the human BAG3 protein” (Eur J Med Chem, 2023).

In assay [1] the target is T1, BAG family molecular chaperone regulator 3 (Homo sapiens, UniProt O95817). The assay can be described thus: Binding affinity to CM4 sensorchip immobilized C-terminal His tagged human BAG3 transfected in HEK293T cells at 50 uM by SPR analysis. The essentials:
(§1)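 SPR screen on BAG3-His amine-coupled to a CM4 chip at 60 µg/mL in pH 2.8 acetate. Compound at 50 µM in PBS with 5% DMSO and 0.05% P20 was injected for 90 s at 30 µL/min, then washed. Chip regenerated with 10 mM glycine pH 3. Bound RU read at equilibrium against a void flow cell; 3–10 repeats, mean ± SEM.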
Background: In SPR one partner is held on a chip, and binding of the other changes the refractive index at the surface.

In assay [2] the test system is HD-MB03. Description: Antiproliferative activity against human HD-MB03 cells assessed as cell growth inhibition incubated for 72 hrs by resazurin dye based analysis. The class given is functional. Put shortly:
(§2)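 Cells seeded at 2000/well, treated 24 h later with compounds in a 6-point 2-fold dose series, duplicate wells, two independent experiments. After 72 h, resazurin was added at 44 µM final for 3 h at 37 °C and fluorescence was read at 590 nm. Viability was normalized to 1 µM bortezomib (positive) and 0.5% DMSO (negative) controls. GI50 is the mean ± SEM of dose-response curves.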
A general note: Resazurin is reduced to fluorescent resorufin, in cell work by metabolically active cells.

Assay [3] concerns RS4-11. The assay can be described thus: Antiproliferative activity against human RS4-11 cells assessed as cell growth inhibition incubated for 72 hrs by resazurin dye based analysis. Format: functional. The essentials: as §2
In assay [4] the test system is A549. Description: Antiproliferative activity against human A549 cells assessed as cell growth inhibition incubated for 72 hrs by resazurin dye based analysis. Format: functional. The essentials: as §2
Assay [5] addresses T1, BAG family molecular chaperone regulator 3. Description: Binding affinity to CM4 sensorchip immobilized C-terminal His tagged human BAG3 transfected in HEK293T cells assessed as binding capacity at 50 uM by SPR analysis. The essentials: as §1
Assay [6] shares this target. Description: Binding affinity to CM4 sensorchip immobilized glycosylated C-terminal His tagged human BAG3 transfected in HEK293T cells assessed as dissociation constant by SPR analysis. Put shortly: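 SPR single-cycle kinetics on CM4-immobilized HEK-293T-expressed BAG3-His. Increasing compound concentrations in PBS with 5% DMSO and 0.05% P20 were injected at 30 µL/min without regeneration between injections, with blank subtraction. Kd from steady-state analysis, reported as mean ± SEM and compared by Student t-test.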

One may read the GI50 as the concentration that inhibits growth by half. Usually Kd stands for the concentration at which binding is half-saturated.

SMILES strings stand for the structures. Calls of active or inactive are those of the source. The calls are words filed in the database; no cut-off is given here.

T1 sequence (O95817 whole entry): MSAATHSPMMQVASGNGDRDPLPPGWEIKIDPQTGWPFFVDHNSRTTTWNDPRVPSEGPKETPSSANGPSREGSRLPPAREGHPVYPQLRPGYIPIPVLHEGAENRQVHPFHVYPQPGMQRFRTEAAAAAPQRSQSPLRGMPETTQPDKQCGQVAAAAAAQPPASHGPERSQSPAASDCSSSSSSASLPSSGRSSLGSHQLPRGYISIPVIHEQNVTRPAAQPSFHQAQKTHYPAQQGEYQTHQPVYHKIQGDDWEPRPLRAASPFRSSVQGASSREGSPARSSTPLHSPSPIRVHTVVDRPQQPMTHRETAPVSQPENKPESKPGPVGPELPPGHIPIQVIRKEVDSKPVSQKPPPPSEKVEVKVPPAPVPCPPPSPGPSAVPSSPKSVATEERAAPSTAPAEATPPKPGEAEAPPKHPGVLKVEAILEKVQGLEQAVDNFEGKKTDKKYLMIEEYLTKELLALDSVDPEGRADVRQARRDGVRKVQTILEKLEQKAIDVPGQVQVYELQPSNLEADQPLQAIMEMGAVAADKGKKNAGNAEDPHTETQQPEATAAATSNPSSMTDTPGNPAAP

With `CCOC(=O)C(C)N1C(=O)S/C(=C\c2ccc(F)c(O)c2)C1=O` (racemic), in assay [1], the outcome was inactive. The GI50 in assay [2], in assay [3] and in assay [4] was > 100 µM in each case.

As to `CC(C(=O)N1CCOCC1)N1C(=O)S/C(=C\c2ccc(O)c(O)c2)C1=O` (racemic), the result in assay [1] was inactive. Also, the GI50 was found to be 48.7 µM in assay [2], 14.1 µM in assay [3] and 47.9 µM in assay [4].

On to `CCOC(=O)C(C1CC1)N1C(=O)S/C(=C\c2ccc(O)c(O)c2)C1=O` (racemic), for which the Activity in assay [5] was > 5 RU. Further, the Kd in assay [6] was 204 µM. Also, the values for the GI50 in assay [2], in assay [3] and in assay [4] were 15.5 µM, 6.83 µM and 28.1 µM, respectively.

`CCOC(=O)CN1C(=O)S/C(=C\c2ccc(F)cc2)C1=O`: the outcome in assay [1] was inactive. The GI50 in assay [2] was 34.7 µM; in assay [3] it was > 100 µM; in assay [4] it was > 100 µM.

As for `CCOC(=O)CN1C(=O)S/C(=C\c2ccc(OC)nc2)C1=O`, the result in assay [1] was inactive. The GI50 in assay [2] is 41.1 µM; in assay [3], > 100 µM; in assay [4], > 100 µM.

On to `CS(=O)(=O)Nc1ccc(/C=C2\SC(=O)N(CC(=O)N3CCOCC3)C2=O)cc1`, for which the result in assay [1] was inactive. Besides, the results for the GI50 in assay [2], in assay [3] and in assay [4] were 47.4 µM, 12.4 µM and 47.7 µM, respectively.

As to `O=C1OCCC1N1C(=O)S/C(=C\c2ccc(O)c(O)c2)C1=O` (centres undefined), the Activity in assay [5] was < 5 RU. Besides, the GI50 came out at 20.7 µM in assay [2], 18.1 µM in assay [3] and 50.2 µM in assay [4].

Regarding `CCOC(=O)CN1C(=O)S/C(=C\c2cccc(O)c2)C1=O`, the result in assay [1] was inactive. Further, the results for the GI50 in assay [2], in assay [3] and in assay [4] were 40.7 µM, 55 µM and > 100 µM, respectively.

For `CCOC(=O)CN1C(=O)S/C(=C(/C)c2ccc(O)c(O)c2)C1=O`, the result in assay [1] was inactive. The GI50 worked out at 6.4 µM in assay [2], 7.25 µM in assay [3] and 44.2 µM in assay [4].

Turning to `CCOC(=O)C(C)N1C(=O)S/C(=C\c2ccc(O)c(Cl)c2)C1=O` (racemic), the result in assay [1] was inactive. In addition, the GI50 in assay [2] came out at 26.5 µM; in assay [3] it was 38.1 µM; in assay [4] it was 49.4 µM.

Take `CCOCCN1C(=O)S/C(=C\c2ccc(O)c(O)c2)C1=O`: in assay [1], the result was inactive. The GI50 is 17.8 µM in assay [2], 6.1 µM in assay [3] and 34.3 µM in assay [4].

Take `O=C(CN1C(=O)S/C(=C\c2ccc(O)c(O)c2)C1=O)OCc1ccccc1`: the outcome in assay [1] was inactive.

Turning to `CCOC(=O)C(C)N1C(=O)S/C(=C\c2ccc3cn[nH]c3c2)C1=O` (racemic), the Activity in assay [5] is < 5 RU. In addition, the GI50 was 26.3 µM in assay [2], 17.8 µM in assay [3] and 57.5 µM in assay [4].

As to `O=C(O)CN1C(=O)S/C(=C\c2ccc(O)c(O)c2)C1=O`, the result in assay [1] was inactive. In addition, the GI50 in assay [2], in assay [3] and in assay [4] was > 100 µM throughout.

On to `CCOC(=O)C(C)N1C(=O)S/C(=C\c2ccc3c(c2)NC(=O)CO3)C1=O` (racemic), for which, in assay [1], the result was inactive. Also, the GI50 in assay [2] is 40.7 µM; in assay [3], 28.1 µM; in assay [4], > 100 µM.

Turning to `O=C(CN1C(=O)S/C(=C\c2cc(Cl)c(O)c(Cl)c2)C1=O)N1CCOCC1`, in assay [1], the outcome was inactive. Further, the GI50 in assay [2], in assay [3] and in assay [4] was > 100 µM in each case.

As to `CCOC(=O)CN1C(=O)SC(Cc2ccc(O)c(O)c2)C1=O` (centres undefined), in assay [1], the outcome was inactive. Also, the results for the GI50 in assay [2], in assay [3] and in assay [4] were 49 µM, 27.6 µM and > 100 µM, respectively.

For `CCOC(=O)C(C)N1C(=O)/C(=C/c2ccc(O)c(O)c2)N(C)C1=O` (centres undefined), the outcome in assay [1] was inactive. The GI50 in assay [2] amounted to 53.3 µM; in assay [3] it was 17.8 µM; in assay [4], 52.6 µM.

For `CCOC(=O)C(C)N1C(=O)N/C(=C\c2ccc(O)c(O)c2)C1=O` (racemic), the outcome in assay [1] was inactive. Besides, the results for the GI50 in assay [2], in assay [3] and in assay [4] were 16.9 µM, 11.9 µM and 54.1 µM, respectively.

Turning to `CC(C(=O)N1CCOCC1)N1C(=O)S/C(=C\c2ccc(N3CCOCC3)cc2)C1=O` (racemic), the Activity in assay [5] is < 5 RU. In addition, the GI50 in assay [2], in assay [3] and in assay [4] was > 100 µM each time.

Turning to `CCOC(=O)C(C)N1C(=O)S/C(=C\c2cc(F)c(O)c(F)c2)C1=O` (racemic), the result in assay [1] was inactive. Besides, the GI50 in assay [2], in assay [3] and in assay [4] was > 100 µM throughout.

For the compound `CN(C)C(=O)CN1C(=O)S/C(=C\c2ccc(O)c(O)c2)C1=O`, the outcome in assay [1] was inactive. Moreover, the GI50 in assay [2] turned out to be 36.4 µM; in assay [3], 25.6 µM; in assay [4] it was 48.3 µM.

As to `CC(C(=O)N1CCOCC1)N1C(=O)S/C(=C\c2ccc(N3CCCC3)cc2)C1=O` (racemic), the Activity in assay [5] is < 5 RU. Moreover, the values for the GI50 in assay [2], in assay [3] and in assay [4] were 7.4 µM, 5.2 µM and 69 µM, respectively.

As to `CC(C(=O)N1CCC2(CC1)OCCO2)N1C(=O)S/C(=C\c2ccc(O)c(O)c2)C1=O` (racemic), in assay [5], the Activity is < 5 RU. Also, the GI50 is 31.4 µM in assay [2], 13.4 µM in assay [3] and 44.1 µM in assay [4].

As to `CCOC(=O)C(C)N1C(=O)S/C(=C\c2cc(Cl)c(O)c(Cl)c2)C1=O` (racemic), in assay [5], the Activity is < 5 RU. Besides, the GI50 came out at 45.6 µM in assay [2], 47.2 µM in assay [3] and 72.5 µM in assay [4].

Turning to `CCOC(=O)Cc1csc(Oc2ccc(O)cc2)n1`, the Activity in assay [5] was < 5 RU. Also, the GI50 in assay [2], in assay [3] and in assay [4] was > 100 µM throughout.

In the case of `CCOC(=O)C(C)N1C(=O)S/C(=C\c2ccc(NS(C)(=O)=O)cc2)C1=O` (racemic), the GI50 in assay [2] is 17.6 µM; in assay [3] it was 50.3 µM; in assay [4], > 100 µM.

In the case of `CCOC(=O)C(C)N1C(=O)S/C(=C\c2ccc(Cl)c(O)c2)C1=O` (racemic), in assay [5], the Activity is < 5 RU. Moreover, the values for the GI50 in assay [2], in assay [3] and in assay [4] were 5.26 µM, 60.6 µM and > 100 µM, respectively.

With `CCOC(=O)CN1C(=O)S/C(=C\c2ccc(O)c(F)c2)C1=O`, in assay [1], the outcome was inactive. In addition, the GI50 was 58.3 µM in assay [2], > 100 µM in assay [3] and > 100 µM in assay [4].

For `CCOC(=O)C(C)N1C(=O)S/C(=C\c2ccc(O)nc2)C1=O` (racemic), in assay [1], the outcome was inactive. Moreover, the GI50 in assay [2], in assay [3] and in assay [4] was > 100 µM each time.

On to `CCOC(=O)CN1C(=O)S/C(=C\c2ccc(O)cc2)C1=O`, for which, in assay [1], the outcome was inactive. Also, the GI50 was 29.5 µM in assay [2], > 100 µM in assay [3] and > 100 µM in assay [4].

With `CCOC(=O)CN1C(=O)S/C(=C\c2ccc(OC)c(OC)c2)C1=O`, in assay [1], the outcome was inactive. Further, the figures for the GI50 in assay [2], in assay [3] and in assay [4] were 45 µM, > 100 µM and > 100 µM, respectively.

On to `CCOC(=O)C(CC)N1C(=O)S/C(=C\c2ccc(O)c(O)c2)C1=O` (racemic), for which the Activity in assay [5] is > 5 RU. Moreover, the GI50 in assay [2] was determined as 11.7 µM; in assay [3] it was 5.13 µM; in assay [4] it was 29.3 µM.

With `CCOC(=O)CN1C(=O)S/C(=C\c2ccc3c(c2)OCCO3)C1=O`, the outcome in assay [1] was inactive. Besides, the GI50 in assay [2], in assay [3] and in assay [4] was > 100 µM throughout.

For the compound `CCOC(=O)C(C)N1C(=O)S/C(=C\c2ccc3[nH]ncc3c2)C1=O` (racemic), the Activity in assay [5] is < 5 RU. Moreover, the GI50 was determined as 28.3 µM in assay [2], 50.5 µM in assay [3] and 68 µM in assay [4].

On to `CCNC(=O)C(C)N1C(=O)S/C(=C\c2ccc(O)c(O)c2)C1=O` (racemic), for which the outcome in assay [1] was inactive. Besides, the figures for the GI50 in assay [2], in assay [3] and in assay [4] were 53.1 µM, 24.8 µM and 70.9 µM, respectively.

As for `CCOC(=O)CN1C(=O)S/C(=C\c2ccc(Cl)c(Cl)c2)C1=O`, the result in assay [1] was inactive. Further, the GI50 in assay [2], in assay [3] and in assay [4] was > 100 µM in each case.

On to `CC(C(=O)N1CC2(COC2)C1)N1C(=O)S/C(=C\c2ccc(O)c(O)c2)C1=O` (racemic), for which, in assay [1], the outcome was inactive. Moreover, the GI50 in assay [2], in assay [3] and in assay [4] was > 100 µM throughout.
